ChEMBL document CHEMBL2010650, “Synthetic N-alkylated iminosugars as new potential immunosuppressive agents” (ACS Med Chem Lett, 2011)
Activity calls are given as the source filed them. No cut-off for these calls is given here.

How the values were obtained:
Splenocyte [1] = assay: Immunosuppressive activity in BALB/c mouse splenocytes assessed as reduction in concanavalin-A-induced IFN-gamma production at 1 uM after 48 hrs by ELISA; format: functional; parameters: scale not given: the % may be the effect or the level left
Method in brief: (§1)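 Splenocytes induced with 2.5 μg/mL Con A, co-incubated with compound 48 h at 37 °C, 5% CO₂. Culture supernatant assayed for IFN-γ or IL-4 by mouse ELISA kit. Reduction is relative to Con A-only control, with CsA 1 μM as positive control.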

Splenocyte [2] = assay: Immunosuppressive activity in BALB/c mouse splenocytes assessed as reduction in concanavalin-A-induced IL4 production at 1 uM after 48 hrs by ELISA; format: functional; parameters: scale not given: the % may be the effect or the level left; method in brief: as §1
[3] = Immunosuppressive activity in BALB/c mouse splenocytes assessed as inhibition of concanavalin-A-induced cell proliferation at 30 uM after 48 hrs by MTT assay; format: functional; conditions: Splenocyte
Method in brief: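 Mouse splenocytes stimulated with Con A at 2.5 μg/mL, incubated with compound at 37 °C, 5% CO₂ for 48 h. Proliferation read by MTT assay. Con A-treated cells serve as control, CsA (1 μM) as positive control. Inhibition is expressed relative to control, as means ± SEM.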

Splenocyte [4] = assay: Immunosuppressive activity in BALB/c mouse splenocytes assessed as reduction in concanavalin-A-induced IFN-gamma production at 30 uM after 48 hrs by ELISA; format: functional; parameters: scale not given: the % may be the effect or the level left; method in brief: as §1
Splenocyte [5] = assay: Immunosuppressive activity in BALB/c mouse splenocytes assessed as reduction in concanavalin-A-induced IL4 production at 30 uM after 48 hrs by ELISA; format: functional; parameters: scale not given: the % may be the effect or the level left; method in brief: as §1
Th1 = assay: Immunosuppressive activity in Th1 cells assessed as reduction of IFNgamma production; format: functional, cell-based
Mus musculus [6] = assay: Immunosuppressive activity in C57BL/6 mouse transplanted with trunk skin of BALB/c mouse assessed as increase of allograft mean survival time at 50 umol/kg, sc (reference value: 11.25 +/- 1.83 days); format: functional
Th2 = assay: Immunosuppressive activity in Th2 cells assessed as reduction of IL-4 production; format: functional, cell-based
Mus musculus [7] = organism: Mus musculus; assay: Toxicity in C57BL/6 mouse transplanted with trunk skin of BALB/c mouse assessed as mortality; format: organism-based; conditions: in vivo
[8] = Toxicity in subcutaneously dosed C57BL/6 mouse transplanted with trunk skin of BALB/c mouse; format: organism-based; conditions: in vivo, sc

| Structure (SMILES) | Activity (Splenocyte [1]) [%] | Activity (Splenocyte [2]) [%] | inhibition at 30 µM [3] [%] | Activity (Splenocyte [4]) [%] | Activity (Splenocyte [5]) [%] | Activity (Th1) | MST (Mus musculus [6]) [days] | Activity (Th2) | Activity (Mus musculus [7]) | LD50 [8] [mg/kg] |
| --- | --- | --- | --- | --- | --- | --- | --- | --- | --- | --- |
| C/C=C/C[C@@H](C)[C@@H](O)[C@H]1C(=O)N[C@@H](CC)C(=O)N(C)CC(=O)N(C)[C@@H](CC(C)C)C(=O)N[C@@H](C(C)C)C(=O)N(C)[C@@H](CC(C)C)C(=O)N[C@@H](C)C(=O)N[C@H](C)C(=O)N(C)[C@@H](CC(C)C)C(=O)N(C)[C@@H](CC(C)C)C(=O)N(C)[C@@H](C(C)C)C(=O)N1C [CYCLOSPORINE] | 97.1 | 96.8 | – | – | – | – | – | – | – | – |
| CCCCCCCCCCN1C[C@H](O)[C@@H](O)[C@@H](O)C1=O | – | – | < 40 | – | – | – | – | – | – | – |
| CCCCCCCCCCN1C[C@H](O)[C@@H](O)[C@H](O)C1=O | – | – | < 40 | – | – | – | – | – | – | – |
| CCCCCCCCCCN1C[C@@H](O)[C@@H](O)[C@H](O)C1=O | – | – | < 40 | – | – | – | – | – | – | – |
| CCCCCCCCCCN1C[C@H](O)[C@H](O)C1=O | – | – | < 40 | – | – | – | – | – | – | – |
| CCCCCCCCN1C[C@@H](O)[C@H](O)[C@@H](O)C1 | – | – | 27.1 | 40.3 | 8.7 | Active | – | – | – | – |
| CCCCCCCCCCN1C[C@H](O)C(O)[C@@H](O)C1 | – | – | 57.2 | 78.1 | 95.7 | Active | 14.14 | Active | Non-toxic | – |
| CCCCCCCCCCN1C[C@@H](O)[C@@H](O)C1 | – | – | 61 | 94.7 | 88.6 | Active | 15.6 | Active | Non-toxic | 392 |
| CCCCCCCCCCN1C[C@@H](O)C(O)[C@H](O)C1 | – | – | 59 | 75 | 85.6 | Active | 15.2 | Active | Non-toxic | – |
| CCCCCCCCCCN1C[C@@H](O)[C@H](O)[C@@H](O)C1 | – | – | 45.9 | 89.1 | 60.9 | Active | 14.71 | Active | Non-toxic | – |
